ChEMBL document CHEMBL4689842, “EUbOPEN Chemogenomics Library wave 1” (2021)

Legend:
Type in all cases: toxicity, cell-based
U2OS = assay: Incucyte cell viability with U2OS; conditions: human, 10 µM, compound concentration 10 uM; also: filed as whole numbers so only -1 and 0 and 1 occur
Fibroblast [1] = assay: Incucyte cell viability with human fibroblast; conditions: 10 µM, compound concentration 10 uM; also: filed as whole numbers so only -1 and 0 and 1 occur
HEK-293T = assay: Incucyte cell viability with HEK293T; conditions: human, 10 µM, compound concentration 10 uM; also: filed as whole numbers so only -1 and 0 and 1 occur
Fibroblast [2] = assay: Multiplex assay against human fibroblast
How it was run: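 Cells were classed with CellPathfinder machine-learning gating, first as Hoechst high-intensity objects or normal cells, then (normal cells) as healthy, pyknosed or fragmented nuclei, and finally (pyknosed cells) as mitotic or apoptotic. Staining of live cells at seeding used Hoechst33342, BioTracker Green Microtubule Cytoskeleton Dye, MitoTracker Red and Annexin V Alexa Fluor 680, with imaging on a CQ1 microscope at 37°C and 5% CO2 after compound addition. Tubulin, mitochondrial-mass and membrane-permeability phenotypes are per cents of healthy-nucleus cells.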

[3] = 6 h, replicate number 1, timepoint 6 hours
[4] = 12 h, replicate number 1, timepoint 12 hours
[5] = 18 h, replicate number 1, timepoint 18 hours
[6] = 24 h, replicate number 1, timepoint 24 hours
[7] = 12 h, 1 µM, compound concentration 1 uM, replicate 1
[8] = 12 h, 1 µM, compound concentration 1 uM, replicate 2
[9] = 12 h, 10 µM, compound concentration 10 uM, replicate 1
[10] = 12 h, 10 µM, compound concentration 10 uM, replicate 2
[11] = 24 h, 1 µM, compound concentration 1 uM, replicate 1
[12] = 24 h, 1 µM, compound concentration 1 uM, replicate 2
[13] = 24 h, 10 µM, compound concentration 10 uM, replicate 1
[14] = 24 h, 10 µM, compound concentration 10 uM, replicate 2
[15] = 48 h, 1 µM, compound concentration 1 uM, replicate 1
[16] = 48 h, 1 µM, compound concentration 1 uM, replicate 2
[17] = 48 h, 10 µM, compound concentration 10 uM, replicate 1
[18] = 48 h, 10 µM, compound concentration 10 uM, replicate 2

Cc1nc(Cc2cccc(C(F)(F)F)c2)sc1-c1ccc(C(N)=O)nc1 [TP-024n]
Growth Rate (U2OS; [3]): 0 | Growth Rate (U2OS; [4]): 0 | Growth Rate (U2OS; [5]): 0 | Growth Rate (U2OS; [6]): 0 | Growth Rate (Fibroblast [1]; [3]): 0 | Growth Rate (Fibroblast [1]; [4]): 0 | Growth Rate (Fibroblast [1]; [5]): 0 | Growth Rate (Fibroblast [1]; [6]): 0 | Growth Rate (HEK-293T; 0 h, replicate number 2, timepoint 0 hours): 0 | Growth Rate (HEK-293T; [3]): 0 | Growth Rate (HEK-293T; [4]): 0 | Growth Rate (HEK-293T; [5]): 0 | Growth Rate (HEK-293T; [6]): 0 | Population Apoptotic (%) (Fibroblast [2]; [7]): 59% | Population Fragmented Nuclei (%) (Fibroblast [2]; [7]): 16% | Population Healthy Nuclei (%) (Fibroblast [2]; [7]): 45% | Population Hoechst High Intensity Objects (%) (Fibroblast [2]; [7]): 11% | Population Membrane Permeable-Phenotype (%) (Fibroblast [2]; [7]): 23% | Population Mitochondria Different-Phenotype (%) (Fibroblast [2]; [7]): 3% | Population Mitotic Cells (%) (Fibroblast [2]; [7]): 40% | Population Normal (%) (Fibroblast [2]; [7]): 88% | Population Pyknosed Nuclei (%) (Fibroblast [2]; [7]): 37% | Population Tubulin-Different-Phenotype (%) (Fibroblast [2]; [7]): 33% | Total Cell Count (Fibroblast [2]; [7]): 125 | Population Apoptotic (%) (Fibroblast [2]; [8]): 50% | Population Fragmented Nuclei (%) (Fibroblast [2]; [8]): 0% | Population Healthy Nuclei (%) (Fibroblast [2]; [8]): 94% | Population Membrane Permeable-Phenotype (%) (Fibroblast [2]; [8]): 2% | Population Mitochondria Different-Phenotype (%) (Fibroblast [2]; [8]): 18% | Population Mitotic Cells (%) (Fibroblast [2]; [8]): 50% | Population Pyknosed Nuclei (%) (Fibroblast [2]; [8]): 5% | Population Tubulin-Different-Phenotype (%) (Fibroblast [2]; [8]): 16% | Total Cell Count (Fibroblast [2]; [8]): 130 | Population Apoptotic (%) (Fibroblast [2]; [9]): 63% | Population Fragmented Nuclei (%) (Fibroblast [2]; [9]): 25% | Population Healthy Nuclei (%) (Fibroblast [2]; [9]): 37% | Population Hoechst High Intensity Objects (%) (Fibroblast [2]; [9]): 14% | Population Membrane Permeable-Phenotype (%) (Fibroblast [2]; [9]): 2% | Population Mitochondria Different-Phenotype (%) (Fibroblast [2]; [9]): 16% | Population Mitotic Cells (%) (Fibroblast [2]; [9]): 36% | Population Normal (%) (Fibroblast [2]; [9]): 86% | Population Pyknosed Nuclei (%) (Fibroblast [2]; [9]): 36% | Population Tubulin-Different-Phenotype (%) (Fibroblast [2]; [9]): 67% | Total Cell Count (Fibroblast [2]; [9]): 150 | Population Apoptotic (%) (Fibroblast [2]; [10]): 66% | Population Fragmented Nuclei (%) (Fibroblast [2]; [10]): 17% | Population Healthy Nuclei (%) (Fibroblast [2]; [10]): 67% | Population Hoechst High Intensity Objects (%) (Fibroblast [2]; [10]): 4% | Population Membrane Permeable-Phenotype (%) (Fibroblast [2]; [10]): 9% | Population Mitochondria Different-Phenotype (%) (Fibroblast [2]; [10]): 21% | Population Mitotic Cells (%) (Fibroblast [2]; [10]): 33% | Population Normal (%) (Fibroblast [2]; [10]): 95% | Population Pyknosed Nuclei (%) (Fibroblast [2]; [10]): 14% | Population Tubulin-Different-Phenotype (%) (Fibroblast [2]; [10]): 11% | Total Cell Count (Fibroblast [2]; [10]): 44 | Population Apoptotic (%) (Fibroblast [2]; [11]): 46% | Population Fragmented Nuclei (%) (Fibroblast [2]; [11]): 17% | Population Healthy Nuclei (%) (Fibroblast [2]; [11]): 51% | Population Hoechst High Intensity Objects (%) (Fibroblast [2]; [11]): 11% | Population Membrane Permeable-Phenotype (%) (Fibroblast [2]; [11]): 31% | Population Mitochondria Different-Phenotype (%) (Fibroblast [2]; [11]): 1% | Population Mitotic Cells (%) (Fibroblast [2]; [11]): 53% | Population Normal (%) (Fibroblast [2]; [11]): 88% | Population Pyknosed Nuclei (%) (Fibroblast [2]; [11]): 32% | Population Tubulin-Different-Phenotype (%) (Fibroblast [2]; [11]): 29% | Total Cell Count (Fibroblast [2]; [11]): 113 | Population Apoptotic (%) (Fibroblast [2]; [12]): 50% | Population Fragmented Nuclei (%) (Fibroblast [2]; [12]): 5% | Population Healthy Nuclei (%) (Fibroblast [2]; [12]): 91% | Population Hoechst High Intensity Objects (%) (Fibroblast [2]; [12]): 5% | Population Membrane Permeable-Phenotype (%) (Fibroblast [2]; [12]): 1% | Population Mitochondria Different-Phenotype (%) (Fibroblast [2]; [12]): 7% | Population Mitotic Cells (%) (Fibroblast [2]; [12]): 50% | Population Normal (%) (Fibroblast [2]; [12]): 95% | Population Pyknosed Nuclei (%) (Fibroblast [2]; [12]): 3% | Population Tubulin-Different-Phenotype (%) (Fibroblast [2]; [12]): 15% | Total Cell Count (Fibroblast [2]; [12]): 126 | Population Apoptotic (%) (Fibroblast [2]; [13]): 64% | Population Fragmented Nuclei (%) (Fibroblast [2]; [13]): 19% | Population Healthy Nuclei (%) (Fibroblast [2]; [13]): 57% | Population Hoechst High Intensity Objects (%) (Fibroblast [2]; [13]): 13% | Population Membrane Permeable-Phenotype (%) (Fibroblast [2]; [13]): 5% | Population Mitochondria Different-Phenotype (%) (Fibroblast [2]; [13]): 12% | Population Mitotic Cells (%) (Fibroblast [2]; [13]): 35% | Population Normal (%) (Fibroblast [2]; [13]): 86% | Population Pyknosed Nuclei (%) (Fibroblast [2]; [13]): 23% | Population Tubulin-Different-Phenotype (%) (Fibroblast [2]; [13]): 58% | Total Cell Count (Fibroblast [2]; [13]): 152 | Population Apoptotic (%) (Fibroblast [2]; [14]): 44% | Population Fragmented Nuclei (%) (Fibroblast [2]; [14]): 14% | Population Healthy Nuclei (%) (Fibroblast [2]; [14]): 58% | Population Hoechst High Intensity Objects (%) (Fibroblast [2]; [14]): 2% | Population Membrane Permeable-Phenotype (%) (Fibroblast [2]; [14]): 25% | Population Mitochondria Different-Phenotype (%) (Fibroblast [2]; [14]): 32% | Population Mitotic Cells (%) (Fibroblast [2]; [14]): 55% | Population Normal (%) (Fibroblast [2]; [14]): 97% | Population Pyknosed Nuclei (%) (Fibroblast [2]; [14]): 26% | Population Tubulin-Different-Phenotype (%) (Fibroblast [2]; [14]): 22% | Total Cell Count (Fibroblast [2]; [14]): 60 | Population Apoptotic (%) (Fibroblast [2]; [15]): 52% | Population Fragmented Nuclei (%) (Fibroblast [2]; [15]): 21% | Population Healthy Nuclei (%) (Fibroblast [2]; [15]): 58% | Population Hoechst High Intensity Objects (%) (Fibroblast [2]; [15]): 19% | Population Membrane Permeable-Phenotype (%) (Fibroblast [2]; [15]): 22% | Population Mitochondria Different-Phenotype (%) (Fibroblast [2]; [15]): 1% | Population Mitotic Cells (%) (Fibroblast [2]; [15]): 47% | Population Normal (%) (Fibroblast [2]; [15]): 80% | Population Pyknosed Nuclei (%) (Fibroblast [2]; [15]): 20% | Population Tubulin-Different-Phenotype (%) (Fibroblast [2]; [15]): 31% | Total Cell Count (Fibroblast [2]; [15]): 116 | Population Apoptotic (%) (Fibroblast [2]; [16]): 33% | Population Fragmented Nuclei (%) (Fibroblast [2]; [16]): 16% | Population Healthy Nuclei (%) (Fibroblast [2]; [16]): 80% | Population Hoechst High Intensity Objects (%) (Fibroblast [2]; [16]): 11% | Population Membrane Permeable-Phenotype (%) (Fibroblast [2]; [16]): 12% | Population Mitochondria Different-Phenotype (%) (Fibroblast [2]; [16]): 0% | Population Mitotic Cells (%) (Fibroblast [2]; [16]): 66% | Population Normal (%) (Fibroblast [2]; [16]): 88% | Population Pyknosed Nuclei (%) (Fibroblast [2]; [16]): 3% | Population Tubulin-Different-Phenotype (%) (Fibroblast [2]; [16]): 35% | Total Cell Count (Fibroblast [2]; [16]): 98 | Population Apoptotic (%) (Fibroblast [2]; [17]): 77% | Population Fragmented Nuclei (%) (Fibroblast [2]; [17]): 19% | Population Healthy Nuclei (%) (Fibroblast [2]; [17]): 64% | Population Hoechst High Intensity Objects (%) (Fibroblast [2]; [17]): 9% | Population Membrane Permeable-Phenotype (%) (Fibroblast [2]; [17]): 11% | Population Mitochondria Different-Phenotype (%) (Fibroblast [2]; [17]): 15% | Population Mitotic Cells (%) (Fibroblast [2]; [17]): 22% | Population Normal (%) (Fibroblast [2]; [17]): 90% | Population Pyknosed Nuclei (%) (Fibroblast [2]; [17]): 16% | Population Tubulin-Different-Phenotype (%) (Fibroblast [2]; [17]): 44% | Total Cell Count (Fibroblast [2]; [17]): 148 | Population Apoptotic (%) (Fibroblast [2]; [18]): 25% | Population Fragmented Nuclei (%) (Fibroblast [2]; [18]): 27% | Population Healthy Nuclei (%) (Fibroblast [2]; [18]): 68% | Population Hoechst High Intensity Objects (%) (Fibroblast [2]; [18]): 10% | Population Membrane Permeable-Phenotype (%) (Fibroblast [2]; [18]): 5% | Population Mitochondria Different-Phenotype (%) (Fibroblast [2]; [18]): 7% | Population Mitotic Cells (%) (Fibroblast [2]; [18]): 75% | Population Normal (%) (Fibroblast [2]; [18]): 89% | Population Pyknosed Nuclei (%) (Fibroblast [2]; [18]): 3% | Population Tubulin-Different-Phenotype (%) (Fibroblast [2]; [18]): 52% | Total Cell Count (Fibroblast [2]; [18]): 124
